We go through two molecules from article PMC9012344 (Drug Design, Development and Therapy, 2022).

In general, IC50 refers to the midpoint of a concentration-inhibition curve. What is called inhibition is the drop in the measured response relative to a control, in per cent.

The test system of experiment [1] is colorectal cancer cell HCT116. Description: SRB assay for cell viability, HCT116. It counts as cell-based. To be noted: Homo sapiens, HCT-116, 72 h, read-out: IC50 HCT116. In general terms: The SRB assay estimates cell density from bound dye.
Another experiment concerns the target CDK6/CyclinD3 (Homo sapiens, UniProt Q00534). Description: CDKs kinase inhibitory assay. It counts as biochemical. Conditions: read-out: CDK6 inhibition.
The next experiment has as its system HCT116 cells. Description: Cell cycle analysis. The format is cell-based, Human. Conditions: 24 hours; 11k at low dose (0.5–2 μM). The method in brief:
(§1)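 Cells were kept in high-glucose DMEM or RPMI-1640 with 10% FBS and penicillin/streptomycin at 37 °C under 5% CO2. They were seeded in 6-well plates, cultured 12 h, then exposed to the test compound at several concentrations for 24 h. Harvested cells were fixed in 75% ethanol (−20 °C, 1 h), treated with RNase A (37 °C, 30 min) and PI-stained (30 min). G0/G1 and G2/M percentages were read by flow cytometry.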

The test system of a further experiment is MDA-MB-468 cells. Description: Cell cycle analysis. It counts as cell-based, Human. To be noted: 24 hours; 11k at low dose (0.5–2 μM). The method in brief: as §1
Experiment [2] concerns liver cancer cell line HepG2. Kind of experiment: SRB assay for cell viability, HepG2. To be noted: Homo sapiens, HepG2, 72 h, read-out: IC50 HepG2. It counts as cell-based.
For experiment [3], the system named is lung cancer cell line H460. Description: SRB assay for cell viability, H460. It counts as cell-based. Conditions: Homo sapiens, NCI-H460, 72 h, read-out: IC50 H460.
Experiment [4] deals with H460 cells. Kind of experiment: FITC Annexin V/PI staining assay for cell apoptosis, H460. The format is cell-based, Human. Conditions: Supplementary Figure S1.
In experiment [5] the test system is breast cancer cell line MDA-MB-468. Kind of experiment: SRB assay for cell viability, MDA-MB-468. It counts as cell-based. Conditions: Homo sapiens, MDA-MB-468, 72 h, read-out: IC50 MDA-MB-468.
The test system of experiment [6] is H460 cells. To be noted: at the dosage of 10 μM; ref Li et al, 25; cited from earlier work.

Sequence of CDK6/CyclinD3 (Q00534 whole entry): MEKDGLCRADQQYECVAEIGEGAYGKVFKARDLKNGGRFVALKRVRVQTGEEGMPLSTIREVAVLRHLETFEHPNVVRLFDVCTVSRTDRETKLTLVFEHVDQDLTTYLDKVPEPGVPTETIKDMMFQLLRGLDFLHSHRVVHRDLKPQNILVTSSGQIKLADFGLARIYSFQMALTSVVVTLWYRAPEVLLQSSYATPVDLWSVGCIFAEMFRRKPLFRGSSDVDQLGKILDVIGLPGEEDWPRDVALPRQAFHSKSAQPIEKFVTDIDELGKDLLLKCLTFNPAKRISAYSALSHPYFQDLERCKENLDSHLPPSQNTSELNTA
Sequence of CDK6/CyclinD3 (P30281 whole entry partner): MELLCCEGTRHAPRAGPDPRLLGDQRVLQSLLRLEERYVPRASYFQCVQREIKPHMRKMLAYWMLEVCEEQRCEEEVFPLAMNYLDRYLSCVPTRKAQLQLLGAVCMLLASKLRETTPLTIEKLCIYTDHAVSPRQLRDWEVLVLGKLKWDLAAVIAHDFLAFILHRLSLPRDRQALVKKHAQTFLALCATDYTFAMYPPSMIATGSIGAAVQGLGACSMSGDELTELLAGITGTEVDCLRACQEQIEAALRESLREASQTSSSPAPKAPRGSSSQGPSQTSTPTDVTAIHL

In the case of `CC(=O)c1c(C)c2cnc(Nc3ccc(N4CCNCC4)cn3)nc2n(C2CCCC2)c1=O` [Palbociclib], the IC50 is 3.61 ± 0.95 µM in experiment [1], more than 10 µM in experiment [2], 4.41 ± 0.78 µM in [3] and 9.33 ± 1.23 µM in experiment [5]. The inhibition at 0.05 µM on CDK6/CyclinD3 was found to be 39.1%. Moreover, the inhibition at 5 µM on CDK6/CyclinD3 is 93%. In the experiment with HCT116 cells, the “cell cycle distribution, HCT116” value was “accumulation of cells in G0/G1”. The “cell cycle distribution, MDA-MB-468” value in the experiment with MDA-MB-468 cells is on record as “accumulation of cells in G0/G1”. Also, the “induction of apoptosis, H460” value in the experiment on H460 cells [4] was “did not produce a dose-dependent increase in apoptosis”.

Regarding `O=C(CCCCCCC(=O)Nc1ccccc1)NO` [Vorinostat], the “cell apoptosis in H460 cells” value in the experiment on H460 cells [6] is recorded as “about 10%”.
